The values that follow come from ChEMBL document CHEMBL4699413, “Structure-guided discovery of selective methionyl-tRNA synthetase inhibitors with potent activity against Trypanosoma brucei” (RSC Med Chem, 2020).

Each structure is given as a SMILES string.

As usually defined, the CC50 is the concentration giving 50% cytotoxicity. Usually EC50 stands for the concentration needed to bring the measured effect to its halfway point. Usually IC50 stands for the concentration that inhibits the measured activity by half.

Data set [1] can be described thus: Cytotoxicity against human HepG2 cells assessed as reduction in cell viability after 48 hrs by alamar blue dye based assay.
Data set [2] can be described thus: Cytotoxicity against human WIL2-NS cells assessed as reduction in cell viability after 48 hrs by alamar blue dye based assay. Put shortly: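 CRL-8155 lymphocytic cells in RPMI with 10% heat-inactivated FBS, 2 mM L-glutamine, 0.4 mM sodium pyruvate, penicillin/streptomycin, 37 °C, 5% CO₂; 30 000 cells/well; quadruplicate serial 3-fold dilutions from 50 µM (or 25 µM); AlamarBlue at 48 h, 50 µM quinacrine as background; percent inhibition versus untreated wells; single experiment.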
(Resazurin is reduced to fluorescent resorufin, in cell work by metabolically active cells.)

Data set [3] concerns mitochondrial MetRS (mitochondrial protein synthesis). The experiment in a line: Selectivity index, ratio of EC50 for inhibition of mitochondrial MetRS-mediated mitochondrial protein synthesis in human HepG2 cells to EC50 for antitrypanosomal activity against blood stream form of Trypanosoma brucei brucei 427. As to conditions: read-out: Ratio EC50. The format is toxicity, cell-based.

Data set [4] is described as follows: Ratio of drug level in brain to plasma in Swiss Webster mouse at 5 mg/kg, ip measured after 60 mins by LC-MS analysis. The format is ADME, organism-based. Conditions: 1 h. Put shortly: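 Swiss Webster mice, triplicate, 5 mg kg⁻¹ IP in 7% Tween80, 5% DMSO, 3% EtOH in saline; plasma and brain collected 1 h post-dose; brain homogenized in water, extracts measured by LC-MS/MS; brain levels corrected for 3% v/w blood content.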

In data set [5] the target is T1, Methionine--tRNA ligase, mitochondrial (Homo sapiens, UniProt Q96GW9).
T1 sequence (Q96GW9 whole entry): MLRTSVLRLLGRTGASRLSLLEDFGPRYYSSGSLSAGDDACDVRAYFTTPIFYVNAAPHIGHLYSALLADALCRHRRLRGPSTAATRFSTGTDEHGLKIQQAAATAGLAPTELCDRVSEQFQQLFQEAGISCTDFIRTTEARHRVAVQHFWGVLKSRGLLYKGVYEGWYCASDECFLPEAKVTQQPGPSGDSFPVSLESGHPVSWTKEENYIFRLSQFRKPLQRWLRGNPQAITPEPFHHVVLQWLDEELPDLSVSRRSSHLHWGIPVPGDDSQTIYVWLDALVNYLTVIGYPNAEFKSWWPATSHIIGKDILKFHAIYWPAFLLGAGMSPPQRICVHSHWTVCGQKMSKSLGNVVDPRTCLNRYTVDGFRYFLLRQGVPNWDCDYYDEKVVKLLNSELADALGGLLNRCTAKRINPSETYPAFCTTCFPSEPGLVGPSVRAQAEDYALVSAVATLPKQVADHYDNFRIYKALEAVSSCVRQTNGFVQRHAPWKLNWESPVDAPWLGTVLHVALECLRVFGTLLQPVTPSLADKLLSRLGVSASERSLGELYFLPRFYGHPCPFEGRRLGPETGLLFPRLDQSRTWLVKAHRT
The experiment in a line: Inhibition of mitochondrial MetRS-mediated mitochondrial protein synthesis in human HepG2 cells measured after 6 days by ELISA. Type of data set: cell-based. Put shortly: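 HepG2 seeded 6000 cells/well on collagen-coated plates, grown 24 h in DMEM/F12 with 10% FBS, pyruvate, antibiotics; then serial 3-fold dilutions from 25 µM in duplicate, 6 days at 37 °C, medium with compound refreshed every 48 h; paraformaldehyde-fixed, COX-1 quantified by in-cell ELISA. Chloramphenicol control.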

In data set [6] the test system is Trypanosoma brucei brucei. Nature of the data set: Antitrypanosomal activity against blood stream form of Trypanosoma brucei brucei 427 assessed as parasite growth inhibition incubated for 48 hrs by alamar blue dye based assay. The format is functional, organism-based. Conditions: Trypanosoma brucei, 427, 48 h. In short, it runs like this:
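Bloodstream-form BSF 427 parasites in HMI-9 with 10% heat-inactivated FBS and penicillin/streptomycin, 37 °C, 5% CO₂; 10 000 cells/well initial inoculum; serial 3-fold dilutions in triplicate; Alamar Blue read at 48 h. Pentamidine control.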

A short description of data set [7]: Inhibition of recombinant N-terminal His6-tagged trypanosoma brucei brucei 427 Methionyl-tRNA synthetase (237 to 773 residues) expressed in Escherichia coli assessed as ATP depletion using L-methionine and tRNA as substrate by Kinase-Glo luminescence assay.

For the compound `COc1cc(-c2cccc3nc(Cc4nc5nc(Cl)ccc5[nH]4)cn23)c(Cl)cc1Cl`, the values for the CC50 at 48 h in data set [1] and in data set [2] were over 50000 nM and 9500 nM, respectively. The selectivity ratio in data set [3] is 145. Moreover, the BPR in data set [4] was determined as 0%. Moreover, the figures for the EC50 in data set [5] and in data set [6] were 507 nM and 3.5 nM, respectively.
For the compound `O=c1[nH]c(Cc2ccc(Cl)cc2Cl)cn1Cc1nc2ccccc2[nH]1`, the IC50 in data set [7] was under 40 nM. For the same compound, the EC50 in data set [6] is 350 nM.
As to `COc1cc(Cl)c(-c2cccc3nc(Cc4nc5nc(Cl)ccc5[nH]4)cn23)cc1OC`, the values for the CC50 at 48 h in data set [1] and in data set [2] were 28200 nM and 19000 nM, respectively. Also, the selectivity ratio in data set [3] amounted to 154. Moreover, the BPR in data set [4] was found to be 0.5%. Also, the figures for the concentration for a half-maximal effect (EC50) in data set [5] and in data set [6] were 478 nM and 3.1 nM, respectively.
In the case of `COc1cc(-c2cccc3nc(Cc4nc5nc(F)ccc5[nH]4)cn23)c(Cl)cc1Cl`, the values for the CC50 at 48 h in data set [1] and in data set [2] were over 50000 nM and 10400 nM, respectively. For the same compound, the selectivity ratio in data set [3] turned out to be 203. The BPR in data set [4] was 0.6%. Moreover, the EC50 in data set [5] is 1750 nM; in data set [6] it was 8.4 nM.
Turning to `CCn1c(Cc2ccc(OC)cc2Cl)cn(Cc2nc3nc(F)ccc3[nH]2)c1=O`, the CC50 at 48 h in data set [1] and in data set [2] was over 50000 nM each time. In addition, the selectivity ratio in data set [3] worked out at 42. In addition, the BPR in data set [4] is reported as 0%. The EC50 in data set [5] stood at 75 nM; in data set [6] it was 1.8 nM.
As for `COc1cc(Cl)c(-c2cccc3nc(Cc4nc5nc(F)ccc5[nH]4)cn23)cc1OC`, the CC50 at 48 h in data set [1] and in data set [2] was over 25000 nM each time. Further, in data set [3], the selectivity ratio worked out at 45. Besides, the BPR in data set [4] is 0%. The figures for the EC50 in data set [5] and in data set [6] were 316 nM and 7.2 nM, respectively.
